Source: PMC7950731 (Cell reports, 2019)

How the values were obtained:
Assay in all cases: TR-FRET of indisulam-induced ternary complex
Format in all cases: binding
DCAF15 = DCAF15 (Homo sapiens, UniProt Q14498+Q66K64)
Procedure, shortened: (§1)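 Purified His-DCAF15–DDB1–DDA1 (SF9 co-expression) and RBM39 aa 250–330-3xFLAG (E. coli, His tag TEV-cleaved), each 0.1 μM final, with 1 nM Eu-anti-6xHis donor and 5 ng/μL anti-FLAG-XL665 acceptor. Test compound titrated, 5 min at room temperature. Excitation 360 nm; 665/620 nm ratio. Run in triplicate; EC50 from four-parameter fit.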

RBM39 = RBM39 (Homo sapiens, UniProt Q14498+Q66K64)
Procedure, shortened: as §1

RBM23 = RBM23 (Homo sapiens, UniProt Q66K64+Q86U06)

EC50 (DCAF15): 2270 nM
EC50 (RBM39): 2270 nM
EC50 (RBM23): 2580 nM
SMILES: NS(=O)(=O)c1ccc(S(=O)(=O)Nc2cccc3c(Cl)c[nH]c23)cc1 [indisulam]
